# Measurements taken from ChEMBL document CHEMBL1212799 (2010).
# Assays:
# Klebsiella pneumoniae [1] = assay: Antibacterial activity against Klebsiella pneumoniae isolate 351 in vitro pharmacodynamic model; assay type: functional
# Method in brief: (§1)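 Inoculum 10^6 CFU/ml; dosing began 0.5 h after inoculation. Two treated models plus one untreated control per isolate; blood-agar counts; change in log10 CFU/ml over 24 h (detection limit 10^1); drug levels checked by HPLC.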
# Klebsiella pneumoniae [2] = assay: Antibacterial activity against Klebsiella pneumoniae isolate 354 in vitro pharmacodynamic model; assay type: functional; method in brief: as §1
# Klebsiella pneumoniae [3] = assay: Antibacterial activity against Klebsiella pneumoniae isolate 368 in vitro pharmacodynamic model; assay type: functional
# Method in brief: (§2)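 Simulated peak 38.4 µg/ml, trough 3.04 µg/ml. CAMHB at 37°C, 10^6 CFU/ml from overnight culture, drug started at 0.5 h. Two treated models plus one growth control. Change in log10 CFU/ml over 24 h on blood agar. Detection limit 10^1 CFU/ml.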
# Pseudomonas aeruginosa [4] = assay: Antibacterial activity against Pseudomonas aeruginosa isolate 1038 in vitro pharmacodynamic model; assay type: functional; method in brief: as §2
# Klebsiella pneumoniae [5] = assay: fT>MIC in Klebsiella pneumoniae isolate 351 at 2 gram for every 8 hrs administered as 3 hrs infusion over 24 hrs in in vitro pharmcodynamic model; assay type: functional
# Method in brief: (§3)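 Samples assayed by HPLC (linear 0.25–40 µg/ml). Time free drug stayed above the modal triplicate broth-microdilution MIC (CLSI) calculated for each 8-h interval.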
# Klebsiella pneumoniae [6] = assay: fT>MIC in Klebsiella pneumoniae isolate 353 at 2 gram for every 8 hrs administered as 3 hrs infusion over 24 hrs in in vitro pharmcodynamic model; assay type: functional, isoalte 353; method in brief: as §3
# Klebsiella pneumoniae [7] = assay: fT>MIC in Klebsiella pneumoniae isolate 334 at 2 gram for every 8 hrs administered as 3 hrs infusion over 24 hrs in in vitro pharmcodynamic model; assay type: functional; method in brief: as §3
# Klebsiella pneumoniae [8] = assay: fT>MIC in Klebsiella pneumoniae isolate 361 at 2 gram for every 8 hrs administered as 3 hrs infusion over 24 hrs in in vitro pharmcodynamic model; assay type: functional; method in brief: as §3
# Pseudomonas aeruginosa [9] = assay: fT>MIC in Pseudomonas aeruginosa isolate 1177 at 2 gram for every 8 hrs administered as 3 hrs infusion over 24 hrs in in vitro pharmcodynamic model; assay type: functional
# Pseudomonas aeruginosa [10] = assay: fT>MIC in Pseudomonas aeruginosa isolate 896 at 2 gram for every 8 hrs administered as 3 hrs infusion over 24 hrs in in vitro pharmcodynamic model; assay type: functional
# Pseudomonas aeruginosa [11] = assay: fT>MIC in Pseudomonas aeruginosa isolate 988 at 2 gram for every 8 hrs administered as 3 hrs infusion over 24 hrs in in vitro pharmcodynamic model; assay type: functional
# Klebsiella pneumoniae [12] = assay: fT>MIC in Klebsiella pneumoniae isolate 351 at 2 gram for every 8 hrs administered as 3 hrs infusion measured over 0-8 hrs in in vitro pharmcodynamic model; assay type: functional; method in brief: as §3
# Klebsiella pneumoniae [13] = assay: fT>MIC in Klebsiella pneumoniae isolate 353 at 2 gram for every 8 hrs administered as 3 hrs infusion measured over 0-8 hrs in in vitro pharmcodynamic model; assay type: functional, isoalte 353; method in brief: as §3
# Klebsiella pneumoniae [14] = assay: fT>MIC in Klebsiella pneumoniae isolate 357 at 2 gram for every 8 hrs administered as 3 hrs infusion measured over 0-8 hrs in in vitro pharmcodynamic model; assay type: functional; method in brief: as §3
# Klebsiella pneumoniae [15] = assay: fT>MIC in Klebsiella pneumoniae isolate 361 at 2 gram for every 8 hrs administered as 3 hrs infusion measured over 0-8 hrs in in vitro pharmcodynamic model; assay type: functional; method in brief: as §3
# Pseudomonas aeruginosa [16] = assay: fT>MIC in Pseudomonas aeruginosa isolate 1030 at 2 gram for every 8 hrs administered as 3 hrs infusion measured over 0-8 hrs in in vitro pharmcodynamic model; assay type: functional
# Pseudomonas aeruginosa [17] = assay: fT>MIC in Pseudomonas aeruginosa isolate 1038 at 2 gram for every 8 hrs administered as 3 hrs infusion measured over 0-8 hrs in in vitro pharmcodynamic model; assay type: functional
# Pseudomonas aeruginosa [18] = assay: fT>MIC in Pseudomonas aeruginosa isolate 762 at 2 gram for every 8 hrs administered as 3 hrs infusion measured over 0-8 hrs in in vitro pharmcodynamic model; assay type: functional
# Pseudomonas aeruginosa [19] = assay: fT>MIC in Pseudomonas aeruginosa isolate 988 at 2 gram for every 8 hrs administered as 3 hrs infusion measured over 0-8 hrs in in vitro pharmcodynamic model; assay type: functional
# Klebsiella pneumoniae [20] = assay: fT>MIC in Klebsiella pneumoniae isolate 354 at 2 gram for every 8 hrs administered as 3 hrs infusion measured over 8-16 hrs in in vitro pharmcodynamic model; assay type: functional; method in brief: as §3
# Klebsiella pneumoniae [21] = assay: fT>MIC in Klebsiella pneumoniae isolate 353 at 2 gram for every 8 hrs administered as 3 hrs infusion measured over 8-16 hrs in in vitro pharmcodynamic model; assay type: functional, isoalte 353; method in brief: as §3
# Klebsiella pneumoniae [22] = assay: fT>MIC in Klebsiella pneumoniae isolate 357 at 2 gram for every 8 hrs administered as 3 hrs infusion measured over 8-16 hrs in in vitro pharmcodynamic model; assay type: functional; method in brief: as §3
# Klebsiella pneumoniae [23] = assay: fT>MIC in Klebsiella pneumoniae isolate 360 at 2 gram for every 8 hrs administered as 3 hrs infusion measured over 8-16 hrs in in vitro pharmcodynamic model; assay type: functional; method in brief: as §3
# Klebsiella pneumoniae [24] = assay: fT>MIC in Klebsiella pneumoniae isolate 375 at 2 gram for every 8 hrs administered as 3 hrs infusion measured over 8-16 hrs in in vitro pharmcodynamic model; assay type: functional
# Klebsiella pneumoniae [25] = assay: fT>MIC in Klebsiella pneumoniae isolate 361 at 2 gram for every 8 hrs administered as 3 hrs infusion measured over 8-16 hrs in in vitro pharmcodynamic model; assay type: functional; method in brief: as §3
# Pseudomonas aeruginosa [26] = assay: fT>MIC in Pseudomonas aeruginosa isolate 1177 at 2 gram for every 8 hrs administered as 3 hrs infusion measured over 8-16 hrs in in vitro pharmcodynamic model; assay type: functional
# Pseudomonas aeruginosa [27] = assay: fT>MIC in Pseudomonas aeruginosa isolate 762 at 2 gram for every 8 hrs administered as 3 hrs infusion measured over 8-16 hrs in in vitro pharmcodynamic model; assay type: functional
# Klebsiella pneumoniae [28] = assay: fT>MIC in Klebsiella pneumoniae isolate 328A at 2 gram for every 8 hrs administered as 3 hrs infusion measured over 16-24 hrs in in vitro pharmcodynamic model; assay type: functional; method in brief: as §3
# Klebsiella pneumoniae [29] = assay: fT>MIC in Klebsiella pneumoniae isolate 354 at 2 gram for every 8 hrs administered as 3 hrs infusion measured over 16-24 hrs in in vitro pharmcodynamic model; assay type: functional; method in brief: as §3
# Klebsiella pneumoniae [30] = assay: fT>MIC in Klebsiella pneumoniae isolate 334 at 2 gram for every 8 hrs administered as 3 hrs infusion measured over 16-24 hrs in in vitro pharmcodynamic model; assay type: functional; method in brief: as §3
# Pseudomonas aeruginosa [31] = assay: fT>MIC in Pseudomonas aeruginosa isolate 1177 at 2 gram for every 8 hrs administered as 3 hrs infusion measured over 16-24 hrs in in vitro pharmcodynamic model; assay type: functional
# Klebsiella pneumoniae [32] = assay: Antibacterial activity against Klebsiella pneumoniae isolate 357 assessed as reduction of bacterial count at 16 ug/ml within 6 hrs in vitro pharmacodynamic model; assay type: functional
# Klebsiella pneumoniae [33] = assay: Antibacterial activity against Klebsiella pneumoniae isolate 353 assessed as reduction of bacterial count at 16 ug/ml within 6 hrs in vitro pharmacodynamic model; assay type: functional, isoalte 353
# Klebsiella pneumoniae [34] = assay: Antibacterial activity against Klebsiella pneumoniae isolate 354 assessed as reduction of bacterial count at 8 ug/ml within 6 hrs in vitro pharmacodynamic model; assay type: functional
# Klebsiella pneumoniae [35] = assay: Antibacterial activity against Klebsiella pneumoniae isolate 334 assessed as reduction of bacterial count at 32 ug/ml within 6 hrs in vitro pharmacodynamic model; assay type: functional
# Klebsiella pneumoniae [36] = assay: Antibacterial activity against Klebsiella pneumoniae isolate 375 assessed as reduction of bacterial count at 32 ug/ml within 6 hrs in vitro pharmacodynamic model; assay type: functional
# Pseudomonas aeruginosa [37] = assay: Antibacterial activity against Pseudomonas aeruginosa isolate 1177 assessed as reduction of bacterial count at 8 ug/ml within 6 hrs in vitro pharmacodynamic model; assay type: functional
# Pseudomonas aeruginosa [38] = assay: Antibacterial activity against Pseudomonas aeruginosa isolate 988 assessed as reduction of bacterial count at 16 ug/ml within 6 hrs in vitro pharmacodynamic model; assay type: functional
# Klebsiella pneumoniae [39] = assay: Antibacterial activity against Klebsiella pneumoniae isolate 368 assessed as reduction of bacterial count at 32 ug/ml within 6 hrs in vitro pharmacodynamic model; assay type: functional
smiles,measurement,setting,value
C[C@@H](O)[C@H]1C(=O)N2C(C(=O)O)=C(S[C@@H]3CN[C@H](C(=O)N(C)C)C3)[C@H](C)[C@H]12 [MEROPENEM],MIC,Klebsiella pneumoniae [1],8 µg/mL
same,MIC,Klebsiella pneumoniae [2],8 µg/mL
same,MIC,Klebsiella pneumoniae [3],32 µg/mL
same,MIC,Pseudomonas aeruginosa [4],8 µg/mL
same,fT>MIC,Klebsiella pneumoniae [5],69%
same,fT>MIC,Klebsiella pneumoniae [6],47%
same,fT>MIC,Klebsiella pneumoniae [7],16%
same,fT>MIC,Klebsiella pneumoniae [8],0%
same,fT>MIC,Pseudomonas aeruginosa [9],69%
same,fT>MIC,Pseudomonas aeruginosa [10],47%
same,fT>MIC,Pseudomonas aeruginosa [11],47%
same,fT>MIC,Klebsiella pneumoniae [12],69%
same,fT>MIC,Klebsiella pneumoniae [13],38%
same,fT>MIC,Klebsiella pneumoniae [14],12%
same,fT>MIC,Klebsiella pneumoniae [15],0%
same,fT>MIC,Pseudomonas aeruginosa [16],75%
same,fT>MIC,Pseudomonas aeruginosa [17],94%
same,fT>MIC,Pseudomonas aeruginosa [18],50%
same,fT>MIC,Pseudomonas aeruginosa [19],47%
same,fT>MIC,Klebsiella pneumoniae [20],56%
same,fT>MIC,Klebsiella pneumoniae [21],59%
same,fT>MIC,Klebsiella pneumoniae [22],0%
same,fT>MIC,Klebsiella pneumoniae [23],0%
same,fT>MIC,Klebsiella pneumoniae [24],0%
same,fT>MIC,Klebsiella pneumoniae [25],0%
same,fT>MIC,Pseudomonas aeruginosa [26],78%
same,fT>MIC,Pseudomonas aeruginosa [27],63%
same,fT>MIC,Klebsiella pneumoniae [28],78%
same,fT>MIC,Klebsiella pneumoniae [29],3%
same,fT>MIC,Klebsiella pneumoniae [30],0%
same,fT>MIC,Pseudomonas aeruginosa [31],78%
same,log10cfu,Klebsiella pneumoniae [32],>3
same,log10cfu,Klebsiella pneumoniae [33],>3
same,log10cfu,Klebsiella pneumoniae [34],>3
same,log10cfu,Klebsiella pneumoniae [35],>3
same,log10cfu,Klebsiella pneumoniae [36],>3
same,log10cfu,Pseudomonas aeruginosa [37],>=3
same,log10cfu,Pseudomonas aeruginosa [38],>=3
same,log10cfu,Klebsiella pneumoniae [39],>3
